# TRPC6 activator = activators of mouse TRPC6 channel | Q61143 | HEK293-TRPC6 membrane potential dye fluorescence; active compounds read high | B-score at 10 µM | 310,000 compounds, 0.13% hits;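 active = B-score of the integrated fluorescence ratio above library mean plus 3 SD, and starting fluorescence ratio within library mean plus 5 SD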;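 also: higher score means more depolarization so channel activation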
# Target sequence (Q61143 whole entry, looked up): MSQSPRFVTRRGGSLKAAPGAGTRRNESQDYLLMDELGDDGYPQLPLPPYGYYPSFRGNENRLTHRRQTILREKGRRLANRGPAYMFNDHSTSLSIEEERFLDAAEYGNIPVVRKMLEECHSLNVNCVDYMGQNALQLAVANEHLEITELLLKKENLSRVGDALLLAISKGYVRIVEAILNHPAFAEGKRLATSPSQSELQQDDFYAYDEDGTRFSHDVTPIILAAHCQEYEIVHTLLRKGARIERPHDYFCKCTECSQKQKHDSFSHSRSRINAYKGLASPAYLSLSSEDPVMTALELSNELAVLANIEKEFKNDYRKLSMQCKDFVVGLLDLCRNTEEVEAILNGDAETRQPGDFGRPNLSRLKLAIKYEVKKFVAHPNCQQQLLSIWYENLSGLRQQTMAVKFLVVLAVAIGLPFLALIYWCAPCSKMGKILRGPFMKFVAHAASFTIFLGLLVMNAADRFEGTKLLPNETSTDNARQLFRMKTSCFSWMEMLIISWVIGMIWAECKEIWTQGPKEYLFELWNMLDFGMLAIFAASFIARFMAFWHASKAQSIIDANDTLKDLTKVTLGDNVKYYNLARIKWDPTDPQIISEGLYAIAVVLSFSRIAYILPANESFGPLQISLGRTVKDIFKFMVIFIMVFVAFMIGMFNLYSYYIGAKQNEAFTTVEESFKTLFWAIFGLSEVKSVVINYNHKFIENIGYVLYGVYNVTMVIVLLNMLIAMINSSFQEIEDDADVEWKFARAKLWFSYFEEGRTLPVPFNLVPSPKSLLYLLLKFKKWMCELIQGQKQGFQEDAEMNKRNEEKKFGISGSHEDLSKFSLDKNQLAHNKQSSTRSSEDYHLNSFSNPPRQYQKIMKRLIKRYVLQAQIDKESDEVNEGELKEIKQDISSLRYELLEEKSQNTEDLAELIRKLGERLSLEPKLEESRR
# TRPC6 inh = blocks the mouse TRPC6 cation channel; HEK293-TRPC6, membrane potential dye, ACh-evoked depolarization; active compounds read low; AID 2553; Q61143; 310,000 compounds, 1.1% hits; B-score at 10 µM;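 active = B-score under library mean minus 3 SD, initial fluorescence not abnormally high, positive integrated signal ratio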;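 also: B-score derived from integrated fluorescence ratio over the kinetic read; more negative B-score means stronger inhibition of depolarization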
# TRPC4 act = opens the mouse TRPC4 cation channel. Q9QUQ5. HEK293 TRPC4beta/mu-opioid, Fluo4 calcium fluorescence; active compounds read high. B-score at 10 µM. 310,000 compounds, 0.49% hits. AID 2237;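 active = B-score above 5 SD of library B-scores, and initial fluorescence ratio not above library mean plus 5 SD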;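 also: positive B-score marks a calcium rise read as TRPC4 activation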
#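 System: HEK293 cells stably co-expressing mouse TRPC4beta and mu-opioid receptor; Schedule: Fluo4 dye loading 45 min at room temperature, 110 s recording; Detection: Fluo4 fluorescence, kinetic; Evaluation: B-scored integrated calcium fluorescence ratio; Controls: buffer (low) and maximal DAMGO (high).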
# TRPC4 potent = TRPC4 (mouse) allosteric potentiation | Q9QUQ5 | HEK293 TRPC4beta/mu-opioid, DAMGO EC20, Fluo-4 Ca2+ flux; active compounds read high | B-score at 10 µM | 310,000 compounds, 0.42% hits | AID 2227;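 active = B-score of calcium response area above 5 SD of library B-scores, with initial fluorescence ratio within 5 SD of library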
# TRPC4 block = blocks the mouse TRPC4 cation channel | HEK293 TRPC4beta/mu-opioid, DAMGO-evoked Fluo4 calcium flux; active compounds read low | B-score at 10 µM | 300,000 compounds, 0.39% hits | AID 2247;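 active = B-score over 3 SD under the library average, no early fluorescence shift, positive overall ratio signal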
#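 test system = HEK293 cells with stable TRPC4beta plus mu-opioid receptor expression | detection = Fluo4 Ca2+ flux fluorescence | read-out = integrated fluorescence ratio relative to baseline, converted to per-well B score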
# A number is an active result; 0 = inactive. The list is not random: actives were taken first. Their share in the collection is about 2.3%.
SMILES,TRPC6 activator,TRPC6 inh,TRPC4 act,TRPC4 potent,TRPC4 block
Cc1ccc2c(c1)cc(CN(Cc1cccnc1)C(=O)c1ccccc1)c1nnnn12,0,0,0,0,0
CCn1c(C)nc2cc(C(=O)N/N=C/c3ccc(O)c(O)c3O)ccc21,0,0,0,14,0
COc1ccc(OC2CCN(S(=O)(=O)c3cccc(F)c3)CC2)cc1,0,0,0,11,0
O=C(c1cccc([N+](=O)[O-])c1)N1CCCC(C(=O)N2CCCCCC2)C1 (stereo unspecified),0,0,0,29,0
Cc1ccc(S(=O)(=O)N2CCC(C(=O)N3CCC[C@H]3C(=O)NCc3ccco3)CC2)cc1,0,0,0,0,0
C=CCNC(=S)N1CCN(c2ncc(C(F)(F)F)cc2Cl)CC1,0,0,0,11,0
CS(=O)(=O)N(CC(=O)Nc1ccc2c(c1)OCCO2)Cc1ccc(Cl)cc1,0,0,0,0,0
CN(C(=O)c1ccc(OC2CCN(CCc3ccccc3)CC2)cc1)C1CCCCC1,0,0,0,0,-6
Cc1cc(C(=O)CN2C(=O)C(=O)N(CC(C)C)C2=O)c(C)n1-c1ccccc1F,0,0,0,15,0
COc1ccc(OCCCC(=O)OCC(=O)Nc2c(C)nn(-c3ccccc3)c2C)cc1,0,0,0,0,0
O=C(Nc1nnc(-c2ccc(F)cc2)o1)c1cc(Cl)sc1Cl,0,0,220,0,0
CCn1c(=O)c2c(nc(SCC(=O)NC3CCCC3)n2C)n(C)c1=O,0,0,0,0,0
N=c1c(C(=O)NC2CCCCC2)cc2c(=O)n3ccccc3nc2n1Cc1ccco1,0,0,0,0,0
CN1CCC(N(C)C(=O)COc2ccc(S(=O)(=O)N3CCOCC3)cc2)CC1,0,0,0,0,0
O=C1CC(O)(C(F)F)Oc2ccc3ccccc3c21 (stereo unspecified),0,0,0,0,0
Cc1ccccc1CN1CCCC(C(=O)Nc2ccccc2Oc2cccnc2)C1 (stereo unspecified),0,0,0,0,-7
Cc1noc(C)c1COc1ncnc2ccccc12,0,0,0,0,0
COc1ccc(-c2cn(-c3ccc(Cl)cc3)c3[n+]2CCCCC3)cc1,0,0,0,0,0
COC(=O)C1=C(C)N(Cc2ccccc2)C(=O)N[C@H]1c1cccc(C(F)(F)F)c1,0,0,0,10,0
CN(C)c1cccc2c1c(NS(=O)(=O)c1cn(C)cn1)nn2C,0,0,0,0,0
CCOC(=O)C1(CC2CCCCO2)CCN(Cc2ccccc2-c2ccco2)CC1 (stereo unspecified),0,0,78,0,0
Cc1ccc(OCC(O)CN2CCN(Cc3ccc4c(c3)OCO4)CC2)cc1C (stereo unspecified),0,0,0,0,0
CCN1CCN(c2ccc(S(=O)(=O)N3CCCCC3)cc2NC(=O)C(C)Oc2ccc(F)cc2)CC1 (stereo unspecified),0,0,96,0,0
O=C(Nc1ccc(Cl)c([N+](=O)[O-])c1)c1cnccn1,0,0,0,21,0
O=C(NCCn1cccn1)c1ccc(OC2CCN(CCc3ccccc3)CC2)cc1,0,0,66,0,0
SMILES,TRPC6 activator,TRPC6 inh,TRPC4 act,TRPC4 potent,TRPC4 block
CCCN(CCC)CCNC(=S)Nc1ccc2nc3n(c(=O)c2c1)CCCCC3,0,0,88,0,0
O=C(O)c1ccc(N2CCc3ccccc32)c([N+](=O)[O-])c1,0,0,0,0,0
CCOc1ccc(OCC)c(NC(=O)C2CCCN(S(=O)(=O)c3cnc[nH]3)C2)c1 (stereo unspecified),0,0,0,0,0
COc1ccccc1/C=C/CN1CCCC(CCC(=O)NCc2ccc(F)c(F)c2)C1 (stereo unspecified),0,0,118,0,0
CCCn1nc(C(=O)NC2CCCc3ccccc32)c2ccccc2c1=O (stereo unspecified),0,0,0,23,0
CCCCc1nnc(NC(=O)C2CCN(c3ncnc4sc(C)c(C)c34)CC2)s1,0,0,0,93,0
O=C(COc1ccc(S(=O)(=O)N2CCCC2)cc1Cl)N1CCN(c2ccccc2)CC1,0,0,0,10,0
CCc1cc(OCCN2C(=O)NC(C)(C)C2=O)ccc1Cl,0,0,0,14,0
O=[N+]([O-])c1ccc(S(=O)(=O)Nc2nc3ccccc3nc2Nc2ccccc2)cc1,0,0,0,0,0
COc1ccccc1N1CCN(S(=O)(=O)c2cccs2)CC1,0,0,0,0,0
O=C(CC1SC(=O)NC1=O)Nc1ccc(Cl)cc1 (stereo unspecified),0,0,45,0,0
COc1ccc(C(=O)Nc2ccc3nc(N4CCCCC4)cc(C)c3c2)c(OC)c1,0,0,0,0,0
O=C(Nc1ccc(Br)cc1)c1cccc(-n2cnnn2)c1,0,0,0,0,0
COc1ccc(-c2nnc(NC(=O)Cc3ccccc3)s2)c(OC)c1,0,0,0,0,0
COc1cccc(CNc2cnc3ccccc3c2)c1O,0,0,0,0,0
CN1CCN(NC(=O)CN(C)S(=O)(=O)c2cc(Cl)ccc2Cl)CC1,0,0,84,0,0
COc1ccc(C(CNC(=O)C2CCN(S(=O)(=O)c3ccc(F)cc3)CC2)N(C)C)cc1 (stereo unspecified),0,0,137,0,0
NCCNc1ccc([N+](=O)[O-])cc1,0,0,62,0,0
CN1CCN(c2ccc(NC(=O)COc3ccc4ccccc4c3)cc2)CC1,0,0,0,0,0
COc1ccc(-c2nnn(CC(=O)NCCc3ccc(OC)c(OC)c3)n2)cc1,0,0,0,0,0
Cc1cnc(C(=O)OCC(=O)Nc2cc(S(=O)(=O)N3CCCCC3)ccc2Cl)cn1,0,0,0,0,0
Cc1ccc(S(=O)(=O)Nc2cccc(C(=O)NCC(c3ccco3)N3CCCC3)c2)cc1F (stereo unspecified),0,0,53,0,-6
NS(=O)(=O)c1ccc(CCNCc2ccccc2OCc2ccc(F)cc2)cc1,0,0,0,0,-6
CCN1CCN(c2ccc(S(=O)(=O)N3CCCCC3)cc2NC(=O)CC(C)c2ccccc2)CC1 (stereo unspecified),0,0,118,0,0
Cc1ccc(-c2cc(-c3n[nH]c(=S)n3C)c3ccccc3n2)cc1,0,0,0,12,0
CC1(C)Cc2c(sc3c2c(=N)n(Cc2ccco2)c(=O)n3Cc2ccc(Cl)cc2)CO1,0,0,0,0,0
